pEC50, pIC50, pKi: −log10 of the molar value.
What was measured:
[1] = tested on: Ileum; assay: Relaxant activity in potassium depolarized guinea pig ileum longitudinal smooth muscle assessed as inhibition of calcium-induced contraction; format: functional, tissue-based; conditions: Cavia porcellus
Outline: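 K⁺-depolarized (80 mM) guinea pig ileum longitudinal smooth muscle is used. Calcium-induced contraction is measured with cumulative compound addition.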

[2] = tested on: Ileum; assay: Relaxant activity in potassium depolarized guinea pig ileum longitudinal smooth muscle assessed as inhibition of calcium-induced contraction at 5x10'-6 M relative to control; format: functional, Cavia porcellus; set-up: scale not given: the % may be the effect or the level left
[3] = tested on: Aorta; assay: Relaxant activity in potassium depolarized guinea pig aortic strips assessed as inhibition of calcium-induced contraction at 10^-4 M relative to control; format: functional, Cavia porcellus; set-up: scale not given: the % may be the effect or the level left
Outline: (§1)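 Guinea pig aortic strips and ileum longitudinal smooth muscle are depolarized with 80 mM K⁺. The read-out is percent inhibition of calcium-induced contraction. Aorta is tested at 10⁻⁴ M and ileum at 10⁻⁵ M.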

[4] = Negative chronotropic activity in guinea pig right atrium assessed as decrease in atrial rate at 10^-5 M relative to control; format: functional, Cavia porcellus, Cardiac atrium; set-up: scale not given: the % may be the effect or the level left
[5] = Negative inotropic activity in guinea pig left atrium assessed as decrease in developed tension at 10^-6 M relative to control; format: functional, Cavia porcellus, Cardiac atrium; set-up: scale not given: the % may be the effect or the level left
[6] = tested on: Ileum; assay: Relaxant activity in potassium depolarized guinea pig ileum longitudinal smooth muscle assessed as inhibition of calcium-induced contraction at 5x10'-7 M relative to control; format: functional, Cavia porcellus; set-up: scale not given: the % may be the effect or the level left
[7] = tested on: Aorta; assay: Relaxant activity in potassium depolarized guinea pig aortic strips assessed as inhibition of calcium-induced contraction at 5x10'-5 M relative to control; format: functional, Cavia porcellus; set-up: scale not given: the % may be the effect or the level left
[8] = Selectivity ratio of EC50 for negative chronotropic activity in guinea pig right atrium to EC50 for negative inotropic activity in guinea pig left atrium; format: functional, Cavia porcellus, Cardiac atrium
[9] = Negative chronotropic activity in guinea pig right atrium assessed as decrease in atrial rate; format: functional, tissue-based; conditions: Cavia porcellus, Cardiac atrium
Outline: (§2)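 Isolated guinea pig atria are used, with left atria driven at 1 Hz. Compounds are added cumulatively. EC50 is derived from log concentration−response curves by Litchfield–Wilcoxon probit analysis, n = 6−7. EC50 is not calculated when the maximal effect is below 50%.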

[10] = Negative chronotropic activity in guinea pig right atrium assessed as decrease in atrial rate at 5x10'-6 M relative to control; format: functional, Cavia porcellus, Cardiac atrium; set-up: scale not given: the % may be the effect or the level left
[11] = Negative inotropic activity in guinea pig left atrium assessed as decrease in developed tension at 10^-4 M relative to control; format: functional, Cavia porcellus, Cardiac atrium; set-up: scale not given: the % may be the effect or the level left
[12] = Negative inotropic activity in guinea pig left atrium assessed as decrease in developed tension; format: functional, tissue-based; conditions: Cavia porcellus, Cardiac atrium; outline: as §2
[13] = Displacement of [3H]-PN200-110 from L-type calcium channel dihydropyridine binding site in Wistar rat cortex homogenate after 60 mins by liquid scintillation spectometric analysis; format: tissue-based
Outline: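 Competition binding on rat cortex homogenate with (+)-[5-methyl-3H]PN200-110. Compounds are dissolved in DMSO as 10⁻² M stocks and diluted in buffer. Six displacer concentrations are tested, each in triplicate. IC50 is obtained by −log probit analysis and Ki by the Prusoff method. Values are mean ± SEM of 3−5 separate experiments done in triplicate.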

[14] = species: Rattus norvegicus; assay: Displacement of [3H]-PN200-110 from L-type calcium channel dihydropyridine binding site in Wistar rat cortex homogenate at 100 uM after 60 mins by liquid scintillation spectometric analysis relative to control; format: tissue-based
Outline: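 Binding on rat cortex homogenate using (+)-[5-methyl-3H]PN200-110. The read-out is percent of maximal radioligand displacement at 100 μM test compound. Compounds are made up as 10⁻² M DMSO stocks and diluted in buffer. Values are from 3−5 separate experiments done in triplicate.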

[15] = species: Cavia porcellus; assay: Displacement of [3H]-PN200-110 from L-type calcium channel in Hartley guinea pig ventricular membrane […] after 90 mins relative to control
[16] = Displacement of [3H]-PN200-110 from L-type calcium channel in Hartley guinea pig atrial membrane after 90 mins; format: cell membranes, Cavia porcellus, Cardiac atrium
Outline: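 Guinea pig atrial membranes are labelled at the 1,4-DHP site with (+)-[5-methyl-3H]PN200-110 at 0.5 nM. Competitor is added over 0.001−100 μM from 10⁻² M DMSO stocks diluted in buffer. Results are given as IC50 and Ki, mean ± SEM. Student's t-test is applied with P<0.001.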

[17] = species: Cavia porcellus; assay: Displacement of [3H]-PN200-110 from L-type calcium channel in Hartley guinea pig atrial membrane at 100 uM after 90 mins relative to control; format: cell membranes; conditions: Cardiac atrium
[18] = tested on: HEK293; assay: Displacement of [3H]-PN200-110 from voltage-gated calcium channel subunit alpha Cav1.2a (unknown origin) expressed in HEK293 cells at 100 uM after 90 mins by liquid scintillation counting analysis relative to control; format: cell-based; conditions: Homo sapiens
[19] = tested on: Ileum; assay: Relaxant activity in potassium depolarized guinea pig ileum longitudinal smooth muscle assessed as inhibition of calcium-induced contraction at 10^-5 M relative to control; format: functional, Cavia porcellus; set-up: scale not given: the % may be the effect or the level left; outline: as §1
[20] = Negative chronotropic activity in guinea pig right atrium assessed as decrease in atrial rate at 10^-4 M relative to control; format: functional, Cavia porcellus, Cardiac atrium; set-up: scale not given: the % may be the effect or the level left
Outline: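 The read-out is decrease in rate of spontaneously beating isolated guinea pig right atrium at 10⁻⁴ M. It is expressed as percent change from control, n = 7−8.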

[21] = Negative inotropic activity in guinea pig left atrium assessed as decrease in developed tension at 10^-5 M relative to control; format: functional, Cavia porcellus, Cardiac atrium; set-up: scale not given: the % may be the effect or the level left
[22] = Displacement of [3H]-PN200-110 from voltage-gated calcium channel subunit alpha Cav1.2a (unknown origin) expressed in HEK293 cells after 90 mins by liquid scintillation counting analysis; format: cell-based, Homo sapiens
Outline: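 Intact HEK-293 cells stably transfected with a rabbit Cav1.2a (α1c-a) plasmid are used. They are incubated with 0.5 nM (+)-[5-methyl-3H]PN200-110 plus competitor at 0.001−100 μM, from 10⁻² M DMSO stocks diluted in buffer. IC50 values are given as mean ± SEM.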

[23] = Displacement of [3H]-PN200-110 from L-type calcium channel in Hartley guinea pig ventricular membrane […] after 90 mins; set-up: species or system Cavia porcellus

COC(=O)C1=C(C)NC(C)=C(C(=O)OC)C1c1c(-c2ccncc2)nc2sccn12
pIC50 [1]: 6.02 | Activity [2]: 90% | Activity [3]: 14% | Activity [4]: 25% | Activity [5]: 46%

COC(=O)C1=C(C)NC(C)=C(C(=O)OC)C1c1c(-c2c(Cl)csc2Cl)nc2sccn12
pIC50 [1]: 6.74 | Activity [6]: 95% | Activity [7]: 22% | Ratio EC50 [8]: 47 | pEC50 [9]: 5.67 | Activity [10]: 77% | Activity [11]: 74% | pEC50 [12]: 7.34

COC(=O)C1=C(C)NC(C)=C(C(=O)OC)C1c1c(-c2ccccc2C(F)(F)F)nc2sccn12
pIC50 [13]: 4.41 | pKi [13]: 4.86 | %max [14]: 52% | %max [15]: < 50% | pIC50 [16]: 6.85 | pKi [16]: 7.31 | %max [17]: 91% | %max [18]: < 50%

COC(=O)C1=C(C)NC(C)=C(C(=O)OC)C1c1c(-c2ccccn2)nc2sccn12
pIC50 [1]: 5.59 | Activity [19]: 87% | Activity [7]: 28% | Ratio EC50 [8]: 45 | pEC50 [9]: 4.61 | Activity [20]: 71% | Activity [21]: 58% | pEC50 [12]: 6.27

CCOC(=O)C1=C(C)NC(C)=C(C(=O)OCC)C1c1c(-c2cc(OC)ccc2OC)nc2sccn12
pIC50 [13]: 6.62 | pKi [13]: 6.77 | %max [14]: 98% | pIC50 [22]: 6.07 | pKi [22]: 6.52 | pIC50 [23]: 5.84 | pKi [23]: 6.29 | %max [15]: 91% | pIC50 [16]: 7.11 | pKi [16]: 7.77 | %max [17]: 76% | pIC50 [1]: 7.34 | Activity [6]: 85% | Activity [3]: 29% | pEC50 [9]: 5.58 | Activity [4]: 88% | Activity [11]: 93% | pEC50 [12]: 5.94 | %max [18]: 94%

COC(=O)C1=C(C)NC(C)=C(C(=O)OC)C1c1c(-c2cc(OC)cc(OC)c2)nc2sccn12
pIC50 [13]: 5.92 | pKi [13]: 6.39 | %max [14]: 79% | pIC50 [22]: 6.21 | pKi [22]: 6.72 | pIC50 [23]: 6.08 | pKi [23]: 6.51 | %max [15]: 60% | pIC50 [16]: 6.60 | pKi [16]: 7.05 | %max [17]: 54% | %max [18]: 50%

COC(=O)C1=C(C)NC(C)=C(C(=O)OC)C1c1c(-c2cccs2)nc2sc(C)cn12
pIC50 [1]: 5.86 | Activity [2]: 81% | Activity [3]: 9% | pEC50 [9]: 4.39 | Activity [20]: 70% | Activity [5]: 40%

COC(=O)C1=C(C)NC(C)=C(C(=O)OC)C1c1c(-c2ccsc2)nc2sc(C)cn12
pIC50 [1]: 5.45 | Activity [19]: 74% | Activity [3]: 6% | pEC50 [9]: 5.64 | Activity [20]: 85% | Activity [11]: 12%

COC(=O)C1=C(C)NC(C)=C(C(=O)OC)C1c1c(-c2ccccn2)nc2sc(C)cn12
pIC50 [1]: 5.55 | Activity [19]: 78% | Activity [3]: 13% | pEC50 [9]: 4.40 | Activity [20]: 72% | Activity [5]: 42%

COC(=O)C1=C(C)NC(C)=C(C(=O)OC)C1c1c(-c2cccnc2)nc2sccn12
pIC50 [1]: 5.45 | Activity [19]: 91% | Activity [3]: 36% | pEC50 [9]: 4.55 | Activity [20]: 98% | Activity [21]: 25%

COC(=O)C1=C(C)NC(C)=C(C(=O)OC)C1c1c(-c2ccc(OC)c(OC)c2)nc2sccn12
pIC50 [13]: 6.46 | pKi [13]: 6.96 | %max [14]: 77% | pIC50 [22]: 7.21 | pKi [22]: 7.64 | pIC50 [23]: 7.34 | pKi [23]: 7.80 | %max [15]: 93% | pIC50 [16]: 6.41 | pKi [16]: 6.85 | %max [17]: 50% | %max [18]: 55%

COC(=O)C1=C(C)NC(C)=C(C(=O)OC)C1c1c(Cl)nc2sc(C)cn12
pIC50 [13]: 2.99 | pKi [13]: 3.47 | %max [14]: 60% | %max [15]: < 50% | pIC50 [16]: 6.92 | pKi [16]: 7.38 | %max [17]: 95% | %max [18]: < 50%

COC(=O)C1=C(C)NC(C)=C(C(=O)OC)C1c1c(Cl)nc2scc(C)n12
pIC50 [13]: 3.97 | pKi [13]: 4.46 | %max [14]: 52%

CCCc1cn2c(C3C(C(=O)OC)=C(C)NC(C)=C3C(=O)OC)c(-c3c(OC)ccc(OC)c3[N+](=O)[O-])nc2s1
pIC50 [22]: 8.36 | pKi [22]: 8.80 | pIC50 [23]: 5.48 | pKi [23]: 5.94 | %max [15]: 50% | pIC50 [16]: 7.19 | pKi [16]: 7.64 | %max [17]: 53% | %max [18]: 55%

COC(=O)C1=C(C)NC(C)=C(C(=O)OC)C1c1c(-c2cc(OC)ccc2OC)nc2sccn12
pIC50 [13]: 6.68 | pKi [13]: 6.80 | %max [14]: 56% | %max [15]: < 50% | pIC50 [16]: 6.92 | pKi [16]: 7.36 | %max [17]: 65% | %max [18]: < 50%

COC(=O)C1=C(C)NC(C)=C(C(=O)OC)C1c1c(-c2cccc(OC)c2)nc2sccn12
pIC50 [13]: 6.00 | pKi [13]: 6.48 | %max [14]: 90% | pIC50 [23]: 6.35 | pKi [23]: 6.80 | %max [15]: 96% | pIC50 [16]: 6.54 | pKi [16]: 7.05 | %max [17]: 92% | %max [18]: < 50%

COC(=O)C1=C(C)NC(C)=C(C(=O)OC)C1c1c(C(F)(F)F)nc2sccn12
pIC50 [13]: 5.78 | pKi [13]: 6.28 | %max [14]: 75%

Source: ChEMBL document CHEMBL2380289, “Ligand based approach to L-type calcium channel by imidazo[2,1-b]thiazole-1,4-dihydropyridines: from heart activity to brain affinity” (J Med Chem, 2013)
